We go through one compound from ChEMBL document CHEMBL4732051, “The discovery of potent small molecule activators of human STING” (Eur J Med Chem, 2021).

Active and inactive are the calls of the source. The rule behind the calls is not given here.

Data set [1] in a line: Oral bioavailability in BALB/c mouse at 10 mg/kg measured up to 24 hrs by LC-MS/MS analysis. Format: ADME, organism-based. The following applies: in vivo. Put shortly:
(§1)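 Overnight-fasted mice, randomized, n=3 per group, each given a single dose by lateral tail vein (iv) or oral gavage. Blood (50 μl per point, under isoflurane) was taken from the retro-orbital plexus. Sampling was at 2 min–24 h after iv and 5 min–24 h after oral dosing. Plasma was separated at 1500 x g for 15 min at 4 °C, stored at -80 °C, and analysed by LCMS.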

Data set [2] deals with HEK293T. In words: Induction of STING R232H mutant (unknown origin) expressed in HEK293T cells assessed as increase in luciferase coupled ISG54-ISRE activity incubated for 18 hrs luciferase reporter gene assay. Format: cell-based. The following applies: Homo sapiens, filed as activator.
Data set [3] relates to HEK293T. In words: Activation of human STING H232 mutant expressed in HEK293T cells assessed as phosphorylation at (Ser366) at 10 uM incubated for 2 hrs and measured by Western blot analysis. It is filed as cell-based. The following applies: filed as activator. The method, boiled down:
(§2)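 HEK293T clones stably carrying each human STING variant, picked by blasticidin selection and limiting dilution. 5 x 10^5 cells were exposed to compound at 10μM for 2 h, lysed in RIPA with phosphatase and protease inhibitors, and 10 μg protein run on 10% SDS-PAGE. Immunoblots probed for pSTING (Ser366), pIRF3 (Ser396), total STING, IRF3 and actin, detected by ECL.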

Data set [4] is described as follows: Cmax in BALB/c mouse at 10 mg/kg, po measured up to 24 hrs by LC-MS/MS analysis. The following applies: in vivo. More on the design: route oral, dose 10 mg/kg, time <=24. Format: ADME, organism-based. The method, boiled down:
(§3)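 Overnight-fasted mice, n=3 per group, single dose by lateral tail vein (iv) or oral gavage (po). Retro-orbital blood under isoflurane at 2 min–24 h (iv) or 5 min–24 h (po). Plasma spun at 1500 x g, 15 min, 4 °C, stored -80 °C, then analysed by LCMS.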

Data set [5] addresses T1, Stimulator of interferon genes protein (Homo sapiens, UniProt Q86WV6). Nature of the data set: Activation of wild-type human STING expressed in HEK293T cells assessed as IRF3 reporter activation measured after 20 hrs by luciferase reporter gene assay. It is filed as cell-based. For orientation: In a reporter assay the amount or activity of a reporter protein is the signal.

Data set [6] addresses T1, Stimulator of interferon genes protein. Nature of the data set: Activation of human STING in human PBMC cells assessed as induction of IFNbeta expression at 10 uM incubated upto 24 hrs and measured by qt-PCR analysis. Format: cell-based. The settings on record: filed as activator, time hrs <=24. The method, boiled down: (§4)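 2 x 10^5 freshly isolated human PBMC from healthy donors, separated on Histopaque, given a single compound concentration. Harvested early (6 hr) or late (20h). Cytokine mRNA read by qRT-PCR as relative normalized expression (fold) against vehicle-treated cells.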

Data set [7] relates to HEK293T. In words: Activation of human STING R232H mutant expressed in HEK293T cells assessed as phosphorylation of IFR3 at (Ser396) upto 10 uM incubated for 2 hrs and measured by Western blot analysis. The settings on record: filed as activator, dose microM <=10, time 2.0 hrs. Format: cell-based. The method, boiled down: as §2
Data set [8] addresses T1, Stimulator of interferon genes protein. In words: Activation of human STING in human PBMC cells assessed as induction of TNFalpha expression at 10 uM measured by qt-PCR analysis. Format: cell-based. The following applies: filed as activator. The method, boiled down:
as §4

Data set [9] has as its system Stimulator of interferon genes protein (Homo sapiens), Q86WV6 [G230A,R293Q]. Nature of the data set: Induction of STING AQ mutant (unknown origin) expressed in HEK293T cells assessed as increase in luciferase coupled ISG54-ISRE activity incubated for 18 hrs luciferase reporter gene assay. The settings on record: filed as activator. It is filed as cell-based.
A short description of data set [10]: Cmax in BALB/c mouse at 5 mg/kg, iv measured up to 24 hrs by LC-MS/MS analysis. It is filed as ADME, organism-based. More on the design: route intravenous, dose 5 mg/kg, time <=24. The settings on record: in vivo. The method, boiled down:
as §3

Data set [11] has as its system Stimulator of interferon genes protein (Homo sapiens), Q86WV6 [UNDEFINED MUTATION]. Nature of the data set: Activation of human STING R232 in human dendritic cells assessed as induction of CD83 measured by qt-PCR analysis. It is filed as cell-based. The following applies: Dendritic cell, filed as activator. The method, boiled down:
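PBMC isolated on Histopaque 1077, ACK-lysed, monocytes purified by MACS. Monocytes at 1 x 10^6 cells/ml in RPMI/10% FBS with 100ng/ml GMCSF and 50ng/ml IL4, 37 °C, 5% CO2, for 24–36 h. Compound added (1% DMSO final) for 6 h. CD86 and CD83 read by qPCR as fold of vehicle-treated cells.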

Data set [12] concerns the target T1, Stimulator of interferon genes protein. Nature of the data set: Activation of human STING expressed in human PBMC cells assessed as phosphorylation of IRF3 at (Ser396) at 10 uM incubated for 2 hrs and measured by Western blot analysis. It is filed as cell-based. The following applies: filed as activator. Put shortly:
(§5)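 Tumor cell lines or human primary cells carrying endogenous STING variants; STING KO cells as control. 10µM for 2 h, then lysed in RIPA with phosphatase and protease inhibitors. 10 μg protein on 10% SDS-PAGE, blotted for pSTING (Ser366), pIRF3 (Ser396), STING, IRF3 and actin, ECL detection.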

The subject of data set [13] is Stimulator of interferon genes protein (Homo sapiens), Q86WV6 [UNDEFINED MUTATION]. Nature of the data set: Activation of human STING R232 in human MDA-MB-468 cells assessed as phosphorylation of IRF3 at (Ser396) at 10 uM incubated for 2 hrs and measured by Western blot analysis. It is filed as cell-based. The settings on record: filed as activator. Put shortly:
as §5

The test system of data set [14] is Stimulator of interferon genes protein (Homo sapiens), Q86WV6 [R71H,G230A,R293Q]. In words: Induction of STING HAQ mutant (unknown origin) expressed in HEK293T cells assessed as increase in luciferase coupled ISG54-ISRE activity incubated for 18 hrs luciferase reporter gene assay. It is filed as cell-based. The settings on record: filed as activator.
For a further data set, the system named is HeLa. Nature of the data set: Cytotoxicity against human HeLa cells at 5 to 10 uM. It is filed as cell-based. The following applies: dose 5-10 µM.
The nature of data set [15]: Volume of distribution in BALB/c mouse at 5 mg/kg, iv measured up to 24 hrs by LC-MS/MS analysis. The following applies: in vivo. It is filed as ADME, organism-based. Put shortly:
as §1

Data set [16] has as its system Stimulator of interferon genes protein (Homo sapiens), Q86WV6 [UNDEFINED MUTATION]. In words: Activation of human STING R232 in human MDA-MB-468 cells assessed as phosphorylation at (Ser366) at 10 uM incubated for 2 hrs and measured by Western blot analysis. The following applies: filed as activator. It is filed as cell-based. Put shortly: as §5
A general note: A western blot detects proteins with antibodies after separation by electrophoresis.

The target of data set [17] is T1, Stimulator of interferon genes protein. Nature of the data set: Activation of human STING in human PBMC cells assessed as induction of CCL20 expression at 10 uM measured by qt-PCR analysis. It is filed as cell-based. The following applies: filed as activator. Put shortly: as §4
In the next data set the target is T2, Cytochrome P450 1A2 (Homo sapiens, UniProt P05177).
T2 sequence (P05177 whole entry): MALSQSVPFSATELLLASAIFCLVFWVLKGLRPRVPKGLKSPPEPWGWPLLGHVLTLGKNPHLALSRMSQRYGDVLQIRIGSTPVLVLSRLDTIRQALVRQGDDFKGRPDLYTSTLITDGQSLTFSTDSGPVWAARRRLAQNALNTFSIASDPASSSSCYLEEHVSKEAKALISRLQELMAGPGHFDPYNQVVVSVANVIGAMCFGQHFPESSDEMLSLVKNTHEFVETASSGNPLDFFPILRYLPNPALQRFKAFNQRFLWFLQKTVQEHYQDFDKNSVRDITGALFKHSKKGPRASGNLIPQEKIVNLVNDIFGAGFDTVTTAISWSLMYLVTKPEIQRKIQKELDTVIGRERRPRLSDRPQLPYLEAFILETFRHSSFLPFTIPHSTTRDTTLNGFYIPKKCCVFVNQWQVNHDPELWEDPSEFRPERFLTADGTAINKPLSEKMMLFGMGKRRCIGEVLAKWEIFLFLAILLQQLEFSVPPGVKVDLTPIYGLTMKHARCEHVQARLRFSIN
In words: Inhibition of CYP1A2 (unknown origin). Format: ADME.

Stimulator of interferon genes protein (Homo sapiens), Q86WV6 [UNDEFINED MUTATION], sequence (Q86WV6 whole entry, looked up, stated change not applied): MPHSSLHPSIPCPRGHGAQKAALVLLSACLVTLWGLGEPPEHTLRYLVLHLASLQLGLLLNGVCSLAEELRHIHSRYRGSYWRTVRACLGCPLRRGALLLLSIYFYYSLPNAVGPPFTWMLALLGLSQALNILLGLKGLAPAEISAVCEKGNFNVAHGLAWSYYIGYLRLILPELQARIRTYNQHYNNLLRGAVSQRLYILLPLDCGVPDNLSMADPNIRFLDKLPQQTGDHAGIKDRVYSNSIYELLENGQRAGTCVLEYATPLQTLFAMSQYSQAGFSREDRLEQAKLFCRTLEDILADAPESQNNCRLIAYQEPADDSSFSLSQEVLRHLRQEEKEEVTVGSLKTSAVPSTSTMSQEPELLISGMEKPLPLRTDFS
T1 sequence (Q86WV6 whole entry): as the sequence (Q86WV6 whole entry, looked up, stated change not applied) above
Stimulator of interferon genes protein (Homo sapiens), Q86WV6 [R71H,G230A,R293Q], sequence (Q86WV6 whole entry R71H/G230A/R293Q): as the sequence (Q86WV6 whole entry, looked up, stated change not applied) above, with R71H, G230A, R293Q counted along it
Stimulator of interferon genes protein (Homo sapiens), Q86WV6 [G230A,R293Q], sequence (Q86WV6 whole entry G230A/R293Q): as the sequence (Q86WV6 whole entry, looked up, stated change not applied) above, with G230A, R293Q counted along it

As usually defined, the bioavailability is the share of a dose that reaches the circulation, judged against a reference dose that is usually intravenous. A low value points to little systemic uptake. As a reminder, the Cmax is the peak of the concentration-time curve. The term EC50 denotes the midpoint of the concentration-response curve. Usually Vd stands for a proportionality between amount in the body and measured concentration, not a real space. A higher Vd goes with extensive tissue distribution. `CC1(C)C(=O)N(Cc2c(F)cccc2Cl)c2cc(C(=O)NCc3c(F)cc(F)cc3F)ccc21`: in [1], the bioavailability was found to be 86%. The outcome (in the data set on HEK293T [2]; in the data set with HEK293T [3]; in [6]; in data set [8]; in data set [9]; in data set [11]) was Active. Besides, the result in data set [12], in data set [13], in [14], in [16] and in data set [17] was Active. In addition, the figures for the Cmax in data set [4] and in [10] were 1720 ng/mL and 1870 ng/mL, respectively. In addition, the EC50 in [5] worked out at 185 nM. In addition, the Activity entry with HEK293T [7] was “Dose-dependent effect”; in the data set on HeLa, “Non-Toxic”. This compound also came in with a Vd in [15] of 2.69 L/kg. At Cytochrome P450 1A2, the “inhibition (INH)” value is “Not Active”.
